# Experimental data: ChEMBL document CHEMBL1124932, “Synthesis and antiviral activity of 9-alkoxypurines. 1. 9-(3-Hydroxypropoxy)- and 9-[3-hydroxymethyl)propoxy]purines” (J Med Chem, 1990)
# Tests used:
# Mus musculus [1] = test: Concentration of BRL 44385 in blood was determined in female BALB/c mice at 15 min a after of dosing of […]; type: ADME, organism-based; conditions: in vivo, 0.25 h
# How it was run: (§1)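 Female Balb/c mice (20 g), fasted 18 h, given a single 0.2 mmol/kg oral gavage dose in 0.1 mL 1% (carboxymethyl)cellulose. Blood drawn by cardiac puncture with heparinised syringes at 15, 60 and 180 min. Equal volumes from three mice pooled per time point. Samples deproteinised with 16% trichloroacetic acid, neutralised with NaHCO3, mixed with 0.4 M NH4OAc (pH 6.0), and analysed by HPLC.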
# Mus musculus [2] = test: Concentration of BRL 44385 in blood was determined in female BALB/c mice at 60 min a after of dosing of […]; type: ADME, organism-based; conditions: in vivo, 1 h; how it was run: as §1
# MRC5 [3] = test: Antiviral activity in plaque reduction assay was determined against herpes simplex virus type 2 (HSV-2) in MRC-5 cells.; type: functional, cell-based; conditions: Homo sapiens
# How it was run: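 HSV-2 at about 50 PFU infected onto MRC-5 monolayers. Compound at various concentrations, present throughout incubation. Stocks 10 mg/mL in Me2SO, diluted in culture medium. Plaques counted when clearly visible, usually 1 day.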
# Vero = test: Antiviral activity in plaque reduction assay was determined against herpes simplex virus type 1 (HSV-1) in Vero cells.; type: functional, cell-based; conditions: Chlorocebus sabaeus
# How it was run: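 Vero monolayers infected with about 50 PFU HSV-1. Compound at various concentrations, present throughout incubation. Stocks 10 mg/mL in Me2SO, diluted in culture medium. Plaques counted when clearly visible, usually 3 days.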
# MRC5 [4] = test: Antiviral activity in plaque reduction assay was determined against varicella zoster virus (VZV) in MRC-5 cells.; type: functional, cell-based; conditions: Homo sapiens
# Mus musculus [5] = test: Concentration of BRL 44385 in blood was determined in female BALB/c mice at 60 min after dosing of […]; type: ADME, organism-based; conditions: in vivo, 1 h; how it was run: as §1
SMILES,concentration (Mus musculus [1]) [µM],concentration (Mus musculus [2]) [µM],IC50 (MRC5 [3]) [µM],IC50 (Vero) [µM],IC50 (MRC5 [4]) [µM],concentration (Mus musculus [5]) [µM]
Nc1ncc2ncn(OCCCOC(=O)c3ccccc3)c2n1,46,4,–,–,–,–
Nc1nc(O)c2ncn(OCC3COP(=O)(O)OC3)c2n1 (stereo not drawn),–,–,180,180,186,–
Nc1nc(O)c2ncn(OCCCOC(=O)c3ccccc3)c2n1,< 2,< 2,6.4,8.5,> 300,–
CC(=O)OCC(COC(C)=O)COn1cnc2cnc(N)nc21,53,10,–,–,–,–
CCOc1nc(N)nc2c1ncn2OCC(CO)CO,37,15,–,–,–,–
CC(=O)OCCCOn1cnc2c(O)nc(N)nc21,3,5,4.1,16,45,–
Nc1ncc2ncn(OCC(COC(=O)c3ccccc3)COC(=O)c3ccccc3)c2n1,14,–,–,–,–,9
Nc1nc(O)c2ncn(OCCCO)c2n1,8,5,0.71,2.1,4.4,–
Nc1nc(O)c2ncn(OCC(CO)CO)c2n1,2,2,5.9,5.9,11,–
CCOc1nc(N)nc2c1ncn2OCCCO,6,< 2,–,–,–,–
COc1nc(N)nc2c1ncn2OCC(CO)CO,7,8,–,–,–,–
CCCCCC(=O)OCCCOn1cnc2cnc(N)nc21,66,4,–,–,–,–
Nc1nc(N)c2ncn(OCC(CO)CO)c2n1,< 2,< 2,–,–,–,–
Nc1nc(Cl)c2ncn(OCC(CO)CO)c2n1,11,5,–,–,–,–
Nc1ncc2ncn(OCCCO)c2n1,43,3,–,–,–,–
CCC(=O)OCC(COC(=O)CC)COn1cnc2cnc(N)nc21,49,12,–,–,–,–
CCCCCC(=O)OCCCOn1cnc2c(O)nc(N)nc21,8,3,0.22,2.1,7.4,–
CC(=O)OCCCOn1cnc2cnc(N)nc21,45,3,–,–,–,–
Nc1ncc2ncn(OCC(CO)CO)c2n1,31,16,–,–,–,–
CC(C)Oc1nc(N)nc2c1ncn2OCC(CO)CO,29,26,–,–,–,–
Nc1nc2c(ncn2COCCO)c(=O)[nH]1 [ACYCLOVIR],–,–,2.5,6.7,–,–
